Assay results from ChEMBL document CHEMBL3751835, “Discovery of the imidazole-derived GPR40 agonist AM-3189” (Bioorg Med Chem Lett, 2016).
pEC50: −log10 of the molar value. The source made the active and inactive calls. The rule behind the calls is not given here.

Legend:
[1] = Clearance in dog at 0.5 mg/kg, iv; type: ADME, organism-based, Canis lupus familiaris; conditions: in vivo
Procedure, shortened: (§1)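 Oral doses given as a suspension in aqueous 1% Tween 80 in 1% methylcellulose; IV doses formulated in 10% N,N-dimethylacetamide, 10% ethanol, 30% propylene glycol, 50% sterile water. Animals per species: mouse n = 2 (plasma from two mice at each time point), rat n = 2, dog n = 3, cynomolgus monkey n = 3.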

[2] = Volume of distribution at steady state in mouse at 1 mg/kg, iv; type: ADME, organism-based; conditions: in vivo, read-out: Vdss; procedure, shortened: as §1
[3] = Cmax in mouse at 5 mg/kg, po; type: ADME, organism-based; parameters: dose 5 mg/kg, route oral; conditions: in vivo; procedure, shortened: as §1
[4] = Agonist activity at dog GPR40 in presence of 0.01% human serum albumin; parameters: species or system Canis lupus familiaris
[5] = biological target: Free fatty acid receptor 1 (Macaca fascicularis) (UniProt Q76JV1); test: Agonist activity at cynomolgus monkey GPR40 in presence of 0.01% human serum albumin relative to AMG 837 relative to AMG 837
[6] = biological target: T1, Peroxisome proliferator-activated receptor gamma (Homo sapiens) (UniProt P37231); test: Activity at PPARgamma (unknown origin) by cell based assay
T1 sequence (whole entry): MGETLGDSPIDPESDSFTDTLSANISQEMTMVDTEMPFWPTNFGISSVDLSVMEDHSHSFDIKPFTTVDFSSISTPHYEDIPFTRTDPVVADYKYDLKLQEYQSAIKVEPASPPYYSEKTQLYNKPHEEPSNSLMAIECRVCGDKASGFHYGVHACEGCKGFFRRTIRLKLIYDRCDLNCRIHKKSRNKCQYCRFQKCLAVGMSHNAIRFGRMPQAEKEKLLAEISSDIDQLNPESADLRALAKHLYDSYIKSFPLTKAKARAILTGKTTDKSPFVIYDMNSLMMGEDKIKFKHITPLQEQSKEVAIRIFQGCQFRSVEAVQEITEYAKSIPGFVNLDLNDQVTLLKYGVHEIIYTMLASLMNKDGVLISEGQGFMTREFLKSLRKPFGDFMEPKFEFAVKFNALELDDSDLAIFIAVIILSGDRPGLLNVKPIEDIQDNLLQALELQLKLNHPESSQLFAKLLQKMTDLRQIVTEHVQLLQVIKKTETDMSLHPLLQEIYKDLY

[7] = biological target: T2, Free fatty acid receptor 1 (Sus scrofa) (UniProt F1RM69); test: Agonist activity at pig GPR40 in presence of 0.01% human serum albumin
T2 sequence (whole entry): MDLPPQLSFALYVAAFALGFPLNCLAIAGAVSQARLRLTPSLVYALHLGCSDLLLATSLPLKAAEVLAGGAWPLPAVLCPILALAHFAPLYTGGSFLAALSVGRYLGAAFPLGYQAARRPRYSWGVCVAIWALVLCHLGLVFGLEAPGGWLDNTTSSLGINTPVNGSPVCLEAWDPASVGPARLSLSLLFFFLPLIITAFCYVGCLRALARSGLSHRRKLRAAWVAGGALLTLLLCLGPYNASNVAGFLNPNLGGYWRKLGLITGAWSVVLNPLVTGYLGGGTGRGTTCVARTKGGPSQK

Free fatty acid receptor 1 (Macaca fascicularis), sequence (Q76JV1 whole entry): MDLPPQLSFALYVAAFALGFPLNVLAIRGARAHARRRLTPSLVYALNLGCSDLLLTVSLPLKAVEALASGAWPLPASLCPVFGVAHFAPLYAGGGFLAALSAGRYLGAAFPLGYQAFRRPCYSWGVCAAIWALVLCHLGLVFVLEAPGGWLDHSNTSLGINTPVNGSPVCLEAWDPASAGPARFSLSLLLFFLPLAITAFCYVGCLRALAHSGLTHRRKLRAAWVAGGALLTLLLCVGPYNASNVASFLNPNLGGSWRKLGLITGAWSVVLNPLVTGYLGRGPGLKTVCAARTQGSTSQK

clearance [1]: 2.5 mL/min/kg
Vd [2]: 0.78 L/kg
Cmax [3]: 4.89 µM
pEC50 [4]: 7.43
Emax [5]: 96%
Activity [6]: inactive
Activity [7]: inactive
SMILES: Cc1cc(Cl)ccc1-c1cccc(COc2ccc([C@H](CC(=O)O)c3nccn3C)cc2)c1
